Screens from PubChem.
OXTR ag: agonists of human oxytocin receptor; CHO-OTR cells, Fluo-8 calcium fluorescence; normalized: DMSO 0%, oxytocin 100%; activation, % at 3 µM; 320,000 compounds, 0.32% hits; AID 2435;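 active means activation above the mean of all tested compounds plus 3 SD, cutoff set per screening run, cut at about 20% in these data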;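 further: peak over basal fluorescence ratio from a 100 s FLIPR kinetic read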
Target sequence (P30559 whole entry, looked up): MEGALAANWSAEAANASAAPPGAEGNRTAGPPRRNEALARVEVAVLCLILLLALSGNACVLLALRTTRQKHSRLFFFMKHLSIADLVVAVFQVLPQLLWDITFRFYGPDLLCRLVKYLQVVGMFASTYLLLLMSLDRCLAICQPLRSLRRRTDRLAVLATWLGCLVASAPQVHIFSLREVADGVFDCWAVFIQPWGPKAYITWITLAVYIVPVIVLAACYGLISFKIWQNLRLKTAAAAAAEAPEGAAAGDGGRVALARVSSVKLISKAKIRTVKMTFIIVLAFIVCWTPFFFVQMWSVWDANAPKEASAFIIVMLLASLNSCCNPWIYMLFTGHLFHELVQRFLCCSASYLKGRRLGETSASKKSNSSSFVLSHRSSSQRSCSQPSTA
TAAR1 agonist: agonists of human TAAR1. CHO RD-HGA16 TAAR1, Fluo-8 calcium fluorescence; vehicle wells 0%, saturating PEA agonist 100%. activation, % at 3 µM. 360,000 compounds, 0.99% hits. AID 624467;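 active means activation above the mean activation of all test compounds in the run plus 3 SD, cut at about 38% in these data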
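System: CHO RD-HGA16 cells carrying human TAAR1 plus Gα16; Incubation: 17-24 h seeding, 75 min 37 °C dye, 30 min RT; Measured by: Fluo-8 fluorescence, 5 s baseline then 140 s kinetic read; Control set: DMSO and PEA EC100; Replication: single well for each compound.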
OXTR potentiator: potentiators of human oxytocin receptor | activation, % at 3 µM | CHO-OTR cells, Fluo-8 calcium fluorescence, potentiator mode; 0% = oxytocin EC15, 100% = EC100 | 320,000 compounds, 0.061% hits | AID 2445 | P30559;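 active means activation above that plate's cutoff, the mean activation of tested compounds plus 3 SD, cut at about 6.6% in these data, passing the limit was not always enough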;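 further: 100% uses oxytocin at 75 nM as the full agonist control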
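Replication – single well per compound, singlicate · Assay system – CHO cell line stably expressing human OTR · Timing – 6 min pre-incubation, 100 s read · Measure – normalized max/min fluorescence ratio, % activation · Doses – 3.0 µM, one dose · Detection – Fluo-8 calcium dye fluorescence · Probe or stimulus – oxytocin near EC15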
V1R ag counter: V1a receptor agonism, counter-screen for OXTR agonists. P37288. activation, % at 3 µM. AID 2797. 320,000 compounds, 0.25% hits. CHO-V1R cells, Fluo-8 calcium fluorescence, agonist mode; 0% DMSO, 100% 3 nM vasopressin;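 active means activation above the mean activation of all tested compounds plus 3 SD, per screening run, cut at about 20% in these data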;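 further: signal is peak over basal fluorescence ratio across a 100 second FLIPR read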
TAAR1 antagonist: antagonists of human TAAR1 | Q96RJ0 | CHO RD-HGA16 TAAR1, Fluo-8 calcium fluorescence, antagonist | inhibition, % at 3 µM | 360,000 compounds, 1.5% hits;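 active means inhibition above a per-plate cutoff, the mean inhibition of test compounds on that plate plus 3 SD, cut at about 49% in these data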;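 further: 0% = DMSO plus EC80 beta-PEA response and 100% = DMSO alone without agonist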
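test system = CHO RD-HGA16 cells bearing hTAAR1 | replication = singlicate | controls = DMSO-only wells and EC80 β-PEA-stimulated wells | reagent = EC80 β-phenethylamine stimulus | read-out basis = percent inhibition of PEA-evoked calcium signal, max/basal emission ratio | schedule = seeding 17-24 h prior, 75-min 37 °C, 30-min RT dye loading | signal = kinetic Fluo-8 calcium fluorescence measurement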
* marks the source's active call; other numbers are inactive results; / = not tested or not shown. Compounds with a hit are over-represented: about 2.3% of the library has one in this group of screens.

SMILES | OXTR ag | TAAR1 agonist | OXTR potentiator | V1R ag counter | TAAR1 antagonist
COc1ccccc1N1N=C(c2ccc([N+](=O)[O-])cc2)CC1c1ccccc1 (centres undefined) | 30* | 23 | -22 | 28* | 25
COc1ccc(CN(C)C(=O)c2cc(-c3ccccc3)nc3ccc(C)cc23)c(OC)c1OC | -1 | 4 | -9 | -1 | 63*
COc1cc(CNCCCO)ccc1OCC(=O)NC(C)(C)C | 0 | 1 | -3 | 1 | 2
Cc1ccc(S(=O)(=O)NCCC(=O)OCc2ccc([N+](=O)[O-])cc2)cc1C | 5 | 1 | -19 | 5 | 50*
Cc1ccc(NC(=O)c2noc(C(C)C)c2[N+](=O)[O-])cc1 | -2 | 3 | -6 | -1 | 9
CCN(c1ccccc1)S(=O)(=O)c1ccc(OC)c(NC(=O)CNCCc2ccccc2)c1 | 6 | 31 | -6 | 9 | 55*
Cc1cc(C)nc(Nc2nc(C(N)Cc3ccc(C(F)(F)F)cc3)cs2)n1 (centres undefined) | / | 47* | / | / | 35
COc1ccc(NC(=O)C2Cc3c(-c4ccccc4Oc4ccccc4)ccnc3O2)cc1 (centres undefined) | / | 1 | / | / | 35
CCN=C1S/C(=C\c2cn(CC(=O)NCc3ccco3)c3ccccc23)C(=O)N1CC | 3 | 14 | -11 | 3 | 49*
Cc1c(C(=O)NCCC2=CCCCC2)oc2ccc(S(=O)(=O)N3CCOCC3)cc12 | 6 | 40* | -12 | 4 | 60*
CCOc1ccc(NC(=O)COC(=O)c2ccc3c(c2)C(=O)N(CCc2ccccc2)C3=O)cc1 | 0 | 38* | -3 | 1 | 18
COc1cc(-c2cc(NC(C)=O)c3ncc(-c4cc(OC)c(OC)c(OC)c4)n3c2)cc(OC)c1OC | / | 7 | / | / | 26
CCOC(=O)[C@]12CCCC=C1N(CCc1ccc(OC)c(OC)c1)C(=O)[C@H](CC(=O)NCCc1ccccc1OC)C2 | / | 46* | / | / | 3
COc1ccc(N(CC(=O)NCCc2ccccc2)C(=O)CCC(=O)Nc2nccs2)c(OC)c1 | 2 | 2 | -8 | 2 | 12
O=C(Nc1ccncc1)c1ccc(Cl)c(S(=O)(=O)N2CCc3ccccc32)c1 | 12 | 15 | -17 | 9 | 63*
CCOC(=O)CC(NC(=O)Cn1nnc(-c2ccccc2Cl)n1)c1ccc(OC)cc1 (centres undefined) | 15 | 46* | -17 | 17 | -3
CCN(CC)S(=O)(=O)c1ccc(NC(=O)CCN2C(=O)C3CC=CCC3C2=O)cc1 (centres undefined) | 0 | 0 | -7 | 1 | -4
OC(CNCCc1ccc(C(F)(F)F)cc1)COc1ccc2ccccc2c1 (centres undefined) | 12 | 29 | -14 | 9 | 10
COc1ccc2ccccc2c1/C=N/NC(=O)c1cccc(Br)c1 | -2 | 3 | -4 | 0 | -14
Cc1cc(CNC(=O)COc2ccccc2)c2ccccc2n1 | / | 2 | / | / | -12
O=C(/C=C/c1cn(-c2ccccc2)nc1-c1ccccc1)Nc1ccc(C(=O)O)cc1 | -1 | -1 | 4 | -1 | 4
CCC(=O)OCC(=O)c1cc(C)n(-c2ccc(Br)cc2)c1C | -2 | 0 | -1 | -1 | 20
CCCN(CCC)CCCNC(=O)C1CCC(CNS(=O)(=O)c2cccc3nsnc23)CC1 (centres undefined) | 1 | / | -2 | 0 | /
Cc1cc(Cl)c(S(=O)(=O)N2CCSCC2)cc1OCC(=O)NC1CCCCC1 | 12 | 22 | -9 | 7 | 54*
CCCCNc1c(-c2ccc(SC(C)CC)c(OC)c2)nc2ccc(C)cn12 (centres undefined) | -3 | 9 | -11 | 0 | 87*
SMILES | OXTR ag | TAAR1 agonist | OXTR potentiator | V1R ag counter | TAAR1 antagonist
O=C(CCCC1=NS(=O)(=O)c2ccccc2N1)NCCc1ccc(Cl)cc1 | 0 | 5 | -2 | 0 | -15
Nc1nc(Nc2ccccc2F)sc1C(=O)c1ccccc1 | -2 | 48* | -4 | 1 | -15
COc1ccc([C@H]2CC(=O)C=C(c3ccccc3OC)C2)cc1OC | 2 | 9 | -4 | 2 | 36
Cc1cc(Cl)ccc1NC(=O)CN1CCCC1 | 0 | 2 | -1 | 0 | -11
O=C(O)[C@H](Cc1ccccc1)NC(=O)[C@H]1O[C@@H](n2ccc(=O)[nH]c2=O)[C@H](O)[C@@H]1O | / | 2 | / | / | 4
Cc1cc(/C=N/Nc2ccc([N+](=O)[O-])cn2)c(C)n1-c1ccccc1 | -1 | -4 | -17 | 0 | 40
CCc1ccc(NC(=O)C2CCN(S(=O)(=O)c3ccc4c(c3)CC(C)N4C(C)=O)CC2)cc1 (centres undefined) | 7 | 11 | -9 | 8 | 50*
CCC(C)NC(=O)c1cc(-c2ccc(OC)cc2)on1 (centres undefined) | 0 | 8 | -5 | 1 | -18
CC1Sc2ccc(S(=O)(=O)N(C)Cc3ccccc3)cc2NC1=O (centres undefined) | 3 | 7 | -13 | 7 | 49*
NC(=O)c1ccsc1NC(=O)C1CCN(S(=O)(=O)c2cccs2)CC1 | 2 | 14 | -9 | 1 | 39
O=[N+]([O-])c1ccc(CSC2=NCCS2)cc1 | -2 | 3 | -4 | 0 | -23
O=C(Cc1nnc(NC(=O)Nc2ccc(Cl)cc2)s1)NCc1ccccc1 | 1 | 19 | -3 | 1 | 30
COc1ccc(C(CNC(=O)c2ccc(-c3nc4ccccc4s3)o2)N2CCCC2)cc1 (centres undefined) | 3 | 4 | 4 | 1 | -14
C=CC[C@H](CC(=O)N(CCO)Cc1ccccc1)C(=O)N[C@H](COC(=O)[C@@H](CC=C)Cc1ccc(F)cc1)Cc1c[nH]c2ccccc12 | 1 | 15 | -10 | 2 | 59*
O=C(N/N=C/c1cccc(Oc2ccccc2)c1)c1cccc(Br)c1 | 0 | 2 | -12 | 0 | 57*
O=C(O)CC/C(=C\c1cccc(NC(=O)c2ccccc2Cl)c1)c1nc2ccccc2s1 | 1 | 12 | -8 | 4 | 50*
O=c1[nH]cnc2scc(-c3ccc(-c4ccccc4)cc3)c12 | 0 | 10 | -8 | 5 | 50*
O=C(NCCc1ccccc1)c1ccccc1Cl | -1 | 2 | -10 | 0 | -23
CN(C)C(=O)c1ccc(Nc2nc(-c3cccs3)nc3ccccc23)cc1 | 0 | 9 | -9 | 1 | 51*
COc1cc2nc(N(CCCN(C)C)C(=O)c3ccc(S(=O)(=O)N(C)C4CCCCC4)cc3)sc2cc1OC | 8 | 18 | 1 | 4 | -13
CC(C)Cc1ccc(C(C)C(=O)OCC(=O)c2c[nH]c3ccccc23)cc1 (centres undefined) | 28* | 55* | -7 | 23* | 22
Cc1[nH]n(-c2ccccc2)c(=O)c1N=Nc1nccs1 | 10 | 42* | -2 | -1 | 8
Cn1cc(NC(=O)Nc2ccc(C(F)(F)F)cc2)c(C(F)(F)F)n1 | 7 | 12 | -17 | 8 | -19
CC1(C)Cc2cccc(OCC(=O)N3CCN(c4ccccc4F)CC3)c2O1 | -2 | 1 | -2 | -1 | 22
CCCCc1c(-c2cccc(Br)c2)ncn1CCc1ccccc1OC | / | 43* | / | / | 43
CN(C)C(CNC(=O)c1ccc(C2SCCS2)cc1)c1ccccc1 (centres undefined) | 2 | 38* | -7 | 2 | -18
